System: HFD-induced obese mice
Assay: HFD-induced obese mice
Assay type: in vivo, C57BL/6J male mice
Conditions: HFD-fed mice
In short: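 Male C57BL/6J mice, 5 weeks old, SPF, 12 h light/dark cycle, were fed high-fat diet. After 10 weeks they were randomised to daily gavage with vehicle, test compound (25 or 50 mg/kg) or reference ACC inhibitor (50 mg/kg) to week 22, with food intake and weight recorded weekly. Liver read-outs: H&E, Oil red O, sirius red, F4/80 immunofluorescence, α-SMA IHC, qPCR (ΔΔCt, 18S) and Western blot (β-actin).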

Cc1nc2ccc(C(=O)N3CCC4(CC3)CC(=O)c3c(cnn3C(C)C)C4)cc2[nH]1 [PF-05175157]
activation of macrophages (liver F4/80) (50 mg/kg ig daily): failed to prevent | Col1a1 gene expression and collagen accumulation in the liver (ig daily, sirius red staining): not observed

Source: PMC7468331 (Acta Pharmacologica Sinica, 2019)
